Test results taken from article PMC6681659 (Bioorganic & medicinal chemistry letters, 2018).
Each block holds one compound with its values, some of them ahead of it.

Key:
Kif15-N700 [1] = target: T1, Kif15-N700 (Homo sapiens, UniProt Q9NS87); assay: MT gliding assay with Kif15-N700; assay type: biochemical; conditions: for Kif15 MT gliding inhibition (SAR, in words): 750 nM; for effect on Kif15-driven MT gliding at a single concentration: GW108X 10 μM for 1 minute, Kif15-IN-1 1.72 μM; for reversibility of Kif15 inhibition in MT gliding assay: wash out experiment
T1 sequence (Q9NS87 1-700 limits assumed): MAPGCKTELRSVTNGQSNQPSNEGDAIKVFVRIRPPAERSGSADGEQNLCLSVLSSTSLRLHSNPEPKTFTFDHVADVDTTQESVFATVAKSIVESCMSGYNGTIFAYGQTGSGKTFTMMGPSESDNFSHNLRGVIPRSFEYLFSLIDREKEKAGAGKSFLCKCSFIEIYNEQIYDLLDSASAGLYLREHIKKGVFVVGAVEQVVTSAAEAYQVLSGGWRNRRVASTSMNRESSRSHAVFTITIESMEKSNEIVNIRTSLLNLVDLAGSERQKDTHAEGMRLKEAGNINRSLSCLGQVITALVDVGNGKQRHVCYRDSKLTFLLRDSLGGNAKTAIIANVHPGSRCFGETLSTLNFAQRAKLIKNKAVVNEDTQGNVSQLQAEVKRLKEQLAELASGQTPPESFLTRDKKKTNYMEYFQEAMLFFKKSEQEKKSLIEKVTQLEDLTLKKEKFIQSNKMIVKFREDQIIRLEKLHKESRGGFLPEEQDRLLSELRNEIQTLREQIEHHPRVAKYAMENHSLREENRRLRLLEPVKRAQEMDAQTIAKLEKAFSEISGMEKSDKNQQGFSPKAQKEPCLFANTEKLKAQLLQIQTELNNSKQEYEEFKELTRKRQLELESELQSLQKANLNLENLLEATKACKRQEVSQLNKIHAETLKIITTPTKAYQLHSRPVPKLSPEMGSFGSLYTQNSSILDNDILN
Method in brief: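 Motility assay in which Kif15-N700 glides fluorescent MTs, scored by gliding velocity. The SAR screen used 750 nM test compound in triplicate (some in duplicate), with n ≥ 30 measurements per replicate. Concentration-response series ran 10 to 0.2 μM (12 concentrations) or 30 to 0.1 μM (5 concentrations). For reversibility, gliding was started in DMSO, then 10 μM compound was added for 1 minute, followed by a double wash-out.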

RPE-1 cells = conditions: cited from earlier work
Kif15 = target: T2, Kif15 (Homo sapiens, UniProt Q9NS87); assay: Kif15 localization and protein level in RPE-1 cells; assay type: cell-based; conditions: 25 μM
T2 sequence (Q9NS87 1-1388): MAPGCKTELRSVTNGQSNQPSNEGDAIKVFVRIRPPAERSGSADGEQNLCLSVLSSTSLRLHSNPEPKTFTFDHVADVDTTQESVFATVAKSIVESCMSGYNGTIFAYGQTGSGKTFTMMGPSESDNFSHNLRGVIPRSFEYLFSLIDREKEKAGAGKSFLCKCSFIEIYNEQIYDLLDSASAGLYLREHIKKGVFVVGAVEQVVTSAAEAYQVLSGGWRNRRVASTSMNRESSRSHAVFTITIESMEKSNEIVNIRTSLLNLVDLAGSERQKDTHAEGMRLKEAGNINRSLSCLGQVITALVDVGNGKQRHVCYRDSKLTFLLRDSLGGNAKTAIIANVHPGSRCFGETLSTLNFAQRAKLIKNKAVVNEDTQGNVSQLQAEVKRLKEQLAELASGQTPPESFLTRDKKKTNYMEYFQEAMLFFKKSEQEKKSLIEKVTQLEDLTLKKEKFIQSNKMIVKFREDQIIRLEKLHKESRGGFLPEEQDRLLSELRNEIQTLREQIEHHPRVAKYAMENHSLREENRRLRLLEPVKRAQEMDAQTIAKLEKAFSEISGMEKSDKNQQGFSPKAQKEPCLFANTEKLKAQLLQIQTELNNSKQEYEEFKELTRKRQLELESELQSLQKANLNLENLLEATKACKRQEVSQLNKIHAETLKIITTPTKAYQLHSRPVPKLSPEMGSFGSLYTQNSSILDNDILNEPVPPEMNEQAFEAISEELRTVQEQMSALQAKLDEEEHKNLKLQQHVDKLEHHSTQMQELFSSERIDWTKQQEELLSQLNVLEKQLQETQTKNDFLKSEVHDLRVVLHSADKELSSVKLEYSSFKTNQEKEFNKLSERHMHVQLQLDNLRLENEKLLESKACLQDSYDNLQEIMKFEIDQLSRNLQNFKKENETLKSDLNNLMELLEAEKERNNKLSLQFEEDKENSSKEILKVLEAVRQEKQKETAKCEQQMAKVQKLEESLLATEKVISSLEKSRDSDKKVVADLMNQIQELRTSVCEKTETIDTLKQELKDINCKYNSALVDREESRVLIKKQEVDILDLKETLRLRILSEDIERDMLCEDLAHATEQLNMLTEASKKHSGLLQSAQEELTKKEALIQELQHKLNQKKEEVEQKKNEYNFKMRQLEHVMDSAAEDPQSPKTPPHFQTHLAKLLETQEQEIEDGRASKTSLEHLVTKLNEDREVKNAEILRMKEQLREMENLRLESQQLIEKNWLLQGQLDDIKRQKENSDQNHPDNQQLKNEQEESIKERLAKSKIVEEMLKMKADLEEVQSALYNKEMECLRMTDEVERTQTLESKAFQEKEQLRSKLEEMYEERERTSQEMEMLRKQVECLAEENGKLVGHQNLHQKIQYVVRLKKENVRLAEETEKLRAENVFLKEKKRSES
Method in brief: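 TP53−/− RPE-1 cells were exposed to the test compound at 25 μM or to DMSO for 24 h, then immunostained for Kif15, tubulin and DNA. Imaging used max-intensity z-projections or single optical sections. Spindle-bound Kif15 was quantified on metaphase MTs as the ratio of Kif15 to tubulin fluorescence intensity. 25–30 cells were analysed, pooled from triplicate experiments.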

Kif15-N700 [2] = target: T1, Kif15-N700; assay: MT-stimulated ATPase activity of Kif15-N700 at varying ATP or MT concentrations; assay type: biochemical; conditions: for mode of inhibition with respect to ATP: Lineweaver-Burk analysis
KIRC-1 cells = assay: Spindle monopolarity in K5I-resistant KIRC-1 cells; assay type: cell-based
TP53−/− RPE-1 cells = assay: Spindle morphology; assay type: cell-based; conditions: 25 μM
Method in brief: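 TP53−/− RPE-1 cells were exposed to 25 μM test compound or DMSO for 24 h and stained for tubulin, Kif15 and DNA. Pre-anaphase microtubule arrays were scored for bipolarity, in triplicate with at least 100 cells per replicate; spindle lengths were compared with DMSO-treated cells.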

[3] = ATP varied, high MT concentration

- Kif15 MT gliding inhibition (SAR, in words) (Kif15-N700 [1]): abolished activity
Compound: O=C1Nc2ccc(C(=O)c3ccco3)cc2/C1=C/c1cc(Br)cc(Br)c1 [Compound 8]

- Kif15 MT gliding inhibition (SAR, in words) (Kif15-N700 [1]): intermediary inhibition
Compound: O=C1Nc2ccc(C(=O)c3ccco3)cc2/C1=C/c1cc(Cl)c(O)c(Br)c1 [Compound 7]

- Kif15 MT gliding inhibition (SAR, in words) (Kif15-N700 [1]): intermediary inhibition
Compound: O=C1Nc2ccc(C(=O)c3ccco3)cc2/C1=C/c1cc(F)c(O)c(Br)c1 [Compound 6]

- Kif15 MT gliding inhibition (SAR, in words) (Kif15-N700 [1]): reduced in activity
Compound: Cc1cc(/C=C2\C(=O)Nc3ccc(C(=O)c4ccco4)cc32)cc(C)c1O [Compound 9]

Compound: O=C1Nc2ccc(C(=O)c3ccco3)cc2/C1=C/c1cc(I)c(O)c(I)c1 [Compound 5]
- Kif15 MT gliding inhibition (SAR, in words) (Kif15-N700 [1]): not as well tolerated

Compound: BRD9876
- effect on spindle integrity (RPE-1 cells): does not cause spindle collapse

- Kif15 MT gliding inhibition (SAR, in words) (Kif15-N700 [1]): abolished activity
Compound: COc1c(Br)cc(/C=C2\C(=O)Nc3ccc(C(=O)c4ccco4)cc32)cc1Br [Compound 10]

- effect on spindle-bound levels of Kif15 (Kif15): did not reduce
- effect on Kif15-driven MT gliding at a single concentration (Kif15-N700 [1]): abolishes Kif15-driven MT gliding
- reversibility of Kif15 inhibition in MT gliding assay (Kif15-N700 [1]): reversible
- change in KM^ATP (Kif15-N700 [2]; [3]): increase
- mode of inhibition with respect to ATP (Kif15-N700 [2]): competes with ATP binding
Compound: CCOC(=O)c1sc(NC(=O)[C@H](C(C)C)n2c(=O)[nH]c3ccccc3c2=O)nc1C [Kif15-IN-1, reference compound]

- effect on Kif15-driven MT gliding at a single concentration (Kif15-N700 [1]): eliminate MT gliding
- reversibility of Kif15 inhibition in MT gliding assay (Kif15-N700 [1]): reversible
- change in KM^ATP (Kif15-N700 [2]; [3]): no change
- change in Vmax (Kif15-N700 [2]; [3]): decrease
- mode of inhibition with respect to ATP (Kif15-N700 [2]): not competing with ATP binding
- change in KM^MT (Kif15-N700 [2]; MT varied, saturating ATP): increase
Compound: O=C1Nc2ccc(C(=O)c3ccco3)cc2/C1=C/c1cc(Cl)c(O)c(Cl)c1 [GW108X]
- dose dependence of block of spindle assembly (KIRC-1 cells): dose-dependent
- spindle length (effect in words) (TP53−/− RPE-1 cells): unaffected
